From ChEMBL document CHEMBL1777716, “Identification and optimisation of novel sulfonamide, selective vasopressin V1B receptor antagonists” (Bioorg Med Chem Lett, 2011) come the findings set out here.

In series [1] the target is T1, Vasopressin V1b receptor (Homo sapiens, UniProt P47901).
T1 sequence (P47901 whole entry): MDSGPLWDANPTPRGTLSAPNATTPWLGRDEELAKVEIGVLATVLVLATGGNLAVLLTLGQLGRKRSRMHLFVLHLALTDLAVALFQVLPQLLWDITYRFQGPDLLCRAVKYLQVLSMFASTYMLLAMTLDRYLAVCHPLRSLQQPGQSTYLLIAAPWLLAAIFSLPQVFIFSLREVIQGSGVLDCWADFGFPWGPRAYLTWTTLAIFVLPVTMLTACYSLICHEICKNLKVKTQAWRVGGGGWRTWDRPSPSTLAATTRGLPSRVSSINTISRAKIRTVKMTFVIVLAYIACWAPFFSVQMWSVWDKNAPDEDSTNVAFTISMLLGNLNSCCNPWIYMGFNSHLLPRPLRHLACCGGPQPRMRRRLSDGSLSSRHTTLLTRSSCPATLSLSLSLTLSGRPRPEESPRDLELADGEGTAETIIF
Put plainly: Displacement of [3H]-AVP from human vasopressin V1B receptor expressed in CHO cells. The series is classed as cell-based. The procedure, abridged: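 Whole-cell binding in CHO cells expressing human receptor, [³H]AVP tracer, increasing compound concentrations; nonspecific binding with 10 µM lysine vasopressin. Affinity (Ki) from non-linear regression of specific binding versus concentration; mean of at least 2 independent experiments run in duplicate.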
On the technique in general: Loss of bound radioactivity is the signal in a displacement assay; it reports binding, not function.

The target of the next series is T2, Oxytocin receptor (Homo sapiens, UniProt P30559).
T2 sequence (P30559 whole entry): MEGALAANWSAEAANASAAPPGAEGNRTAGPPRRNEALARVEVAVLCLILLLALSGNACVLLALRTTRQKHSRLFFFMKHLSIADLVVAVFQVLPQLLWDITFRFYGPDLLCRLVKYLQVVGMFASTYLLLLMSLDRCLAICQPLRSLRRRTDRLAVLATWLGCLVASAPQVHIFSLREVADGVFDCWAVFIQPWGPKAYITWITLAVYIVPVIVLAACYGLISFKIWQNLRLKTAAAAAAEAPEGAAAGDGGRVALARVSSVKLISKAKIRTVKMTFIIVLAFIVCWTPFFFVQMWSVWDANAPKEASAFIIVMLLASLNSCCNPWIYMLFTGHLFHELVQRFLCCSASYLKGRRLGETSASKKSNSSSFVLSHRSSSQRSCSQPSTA
Put plainly: Displacement of [3H]oxytocin from human oxytocin receptor expressed in CHO cells. In kind it is cell-based. The procedure, abridged:
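Intact CHO cells expressing human receptor incubated with [³H]oxytocin plus increasing compound concentrations; 10 µM oxytocin defines nonspecific binding. Ki obtained by non-linear regression of specific binding against compound concentration; values averaged from at least 2 independent duplicate experiments.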

The target of another series is Vasopressin V1a receptor (Homo sapiens, UniProt P37288). Put plainly: Displacement of [3H]-AVP from human vasopressin V1A receptor expressed in CHO cell membranes. Put shortly:
(§1)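 Membranes from CHO cells expressing the human receptor incubated with [³H]AVP and increasing compound concentrations. Nonspecific binding defined with 10 µM lysine vasopressin. Specific binding plotted against compound concentration; affinity derived by non-linear regression. Mean of at least 2 independent experiments in duplicate.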

A further series concerns the target Vasopressin V2 receptor (Homo sapiens, UniProt P30518). The series can be described thus: Displacement of [3H]-AVP from human vasopressin V2 receptor expressed in CHO cell membranes. The procedure, abridged:
as §1

The target of series [2] is T1, Vasopressin V1b receptor. Put plainly: Antagonist activity at human vasopressin V1B receptor expressed in CHO cells assessed as inhibition of AVP-induced calcium mobilisation by luciferase reporter gene assay. The series is classed as functional, cell-based.
Series [3] can be described thus: Solubility of the compound at pH 7.4. The settings on record: buffer. The series is classed as physicochemical. Put shortly: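 Kinetic solubility measured at pH 7.4, reported in mg/L.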
The nature of series [4]: Lipophilicity, log D of the compound at pH 7.4. In kind it is physicochemical. The settings on record: buffer.
Series [5] deals with 5-hydroxytryptamine receptor 6 (Homo sapiens) (UniProt P50406). The series can be described thus: Binding affinity to 5HT6 receptor.
Chain of 5-hydroxytryptamine receptor 6 (Homo sapiens) (P50406 whole entry): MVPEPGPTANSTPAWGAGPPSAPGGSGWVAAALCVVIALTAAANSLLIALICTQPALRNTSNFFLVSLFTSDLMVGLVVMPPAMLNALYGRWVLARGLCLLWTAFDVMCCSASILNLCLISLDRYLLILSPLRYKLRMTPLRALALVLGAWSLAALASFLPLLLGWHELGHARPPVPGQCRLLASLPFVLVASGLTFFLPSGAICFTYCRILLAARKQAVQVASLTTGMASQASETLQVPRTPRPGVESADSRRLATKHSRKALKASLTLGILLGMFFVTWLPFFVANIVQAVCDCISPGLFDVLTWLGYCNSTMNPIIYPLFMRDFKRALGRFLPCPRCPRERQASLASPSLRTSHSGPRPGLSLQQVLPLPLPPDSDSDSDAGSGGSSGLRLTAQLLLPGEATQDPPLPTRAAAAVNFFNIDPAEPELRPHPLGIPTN

≈ marks a conversion by molar mass, not a printed value. Calls of active or inactive are those of the source. No cut-off for these calls is given here. Non-standard residues stand in square brackets, D forms with d. Residues, ends and D or L forms follow the SMILES beside them. *: point of attachment. 2Nal = N[C@@H](Cc1ccc2ccccc2c1)C(=O)O; Mtr = COc1cc(C)c(S(=O)(=O)*)c(C)c1C; Piperidide = C1CCN(*)CC1

Chain of Vasopressin V2 receptor (P30518 whole entry): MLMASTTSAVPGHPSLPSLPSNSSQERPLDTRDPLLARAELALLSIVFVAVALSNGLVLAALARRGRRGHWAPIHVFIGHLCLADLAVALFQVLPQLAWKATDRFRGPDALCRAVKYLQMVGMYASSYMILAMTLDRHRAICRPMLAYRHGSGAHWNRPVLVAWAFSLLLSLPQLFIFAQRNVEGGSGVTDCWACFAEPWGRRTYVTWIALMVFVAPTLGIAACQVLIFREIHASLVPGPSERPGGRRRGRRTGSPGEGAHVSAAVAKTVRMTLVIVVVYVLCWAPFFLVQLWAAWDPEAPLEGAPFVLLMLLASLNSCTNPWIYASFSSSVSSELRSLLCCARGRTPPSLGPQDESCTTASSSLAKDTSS
Chain of Vasopressin V1a receptor (P37288 whole entry): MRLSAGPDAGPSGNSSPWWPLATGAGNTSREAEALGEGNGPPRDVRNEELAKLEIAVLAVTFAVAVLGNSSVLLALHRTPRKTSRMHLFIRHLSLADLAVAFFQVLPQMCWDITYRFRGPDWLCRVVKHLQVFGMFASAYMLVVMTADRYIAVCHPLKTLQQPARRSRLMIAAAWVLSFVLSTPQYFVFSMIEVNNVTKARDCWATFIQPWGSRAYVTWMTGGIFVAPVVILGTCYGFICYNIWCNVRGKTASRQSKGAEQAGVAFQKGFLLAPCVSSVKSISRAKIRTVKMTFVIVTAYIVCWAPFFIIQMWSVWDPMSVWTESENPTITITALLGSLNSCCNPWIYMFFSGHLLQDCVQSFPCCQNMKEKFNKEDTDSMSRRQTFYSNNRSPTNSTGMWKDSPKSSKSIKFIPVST

Broadly, the Ki is the dissociation constant of the complex between target and ligand, obtained from inhibition or displacement. At Vasopressin V1b receptor [1], `COc1cc(C)c(S(=O)(=O)N[C@@H](Cc2ccccc2)C(=O)NCC(=O)N2CCCCC2)c(C)c1C` (Mtr-Phe-Gly-Piperidide) came in with a Ki of more than 10000 nM.

As for `COc1cc(C)c(S(=O)(=O)N[C@@H](Cc2ccccc2)C(=O)N[C@@H](Cc2ccccc2)C(=O)N2CCCCC2)c(C)c1C`, at Vasopressin V1b receptor [1], the affinity, expressed as Ki, was 630 nM.

`COc1cc(C)c(S(=O)(=O)N[C@@H](Cc2ccccc2)C(=O)N[C@H](Cc2ccccc2)C(=O)N2CCCCC2)c(C)c1C` yielded a Ki on Vasopressin V1b receptor [1] of more than 10000 nM.

As for `COc1cc(C)c(S(=O)(=O)N[C@@H](Cc2ccccc2)C(=O)NCCCN2CCN(C)CC2)c(C)c1C`, the affinity at Vasopressin V1b receptor [1], expressed as Ki, was 250 nM.

On to `COc1cc(C)c(S(=O)(=O)N[C@@H](Cc2ccccc2)C(=O)NC(Cc2ccc3c(N)nccc3c2)C(=O)N2CCCCC2)c(C)c1C` (some centres undefined), for which the Ki at Vasopressin V1b receptor [1] is 63 nM.

On Vasopressin V1b receptor [1], `COc1ccc(S(=O)(=O)n2c(C)c(C(=O)N3CCCNCC3)c3cc(F)ccc32)c(C)c1C` yielded a Ki of 310 nM.

Regarding `COc1ccc(S(=O)(=O)n2c(C)c(C(=O)N3CCCN(C)CC3)c3ccccc32)c(C)c1C`, at Vasopressin V1b receptor [1], the inhibition constant (Ki) was 500 nM.

Compound `COc1ccc(S(=O)(=O)n2c(C)c(C(=O)N3CCCNCC3)c3cc(C)ccc32)c(C)c1C` registered a Ki on Vasopressin V1b receptor [1] of 790 nM.

Consider `COc1ccc(S(=O)(=O)n2c(C)c(CC(=O)NCCCN3CCN(C)CC3)c3cc(F)ccc32)c(C)c1C`, for which the affinity on Vasopressin V1b receptor [1] corresponds to a Ki of 430 nM.

The compound `COc1ccc(S(=O)(=O)n2c(C)c(C(=O)NCCCN3CCN(C)CC3)c3ccccc32)c(C)c1C` displayed a Ki at Vasopressin V1b receptor [1] of 560 nM.

In turn, `COc1cc(C)c(S(=O)(=O)N[C@@H](Cc2ccccc2)C(=O)NCCN2CCN(C)CC2)c(C)c1C` gave an inhibition constant Ki on Vasopressin V1b receptor [1] of 500 nM.

Take `COc1ccc2c(c1)c(CC(=O)N1CCCNCC1)c(C)n2S(=O)(=O)c1ccc(OC)c(C)c1C`: the figures for the Ki at Vasopressin V1b receptor [1] and on Oxytocin receptor were 180 nM and 320 nM, respectively.

The compound `COc1ccc(S(=O)(=O)n2c(C)c(CC(=O)N(C)CCc3ccccn3)c3cc(F)ccc32)c(C)c1C` displayed a Ki on Vasopressin V1b receptor [1] of 260 nM.

One may read the IC50 as the midpoint of a concentration-inhibition curve. A word on the solubility: it is how much of the substance goes into solution per volume. What is called logD is the decadic logarithm of the distribution of all forms, ionised or not, between an organic phase and buffer at a given pH. A lower logD goes with a more hydrophilic compound. With `COc1ccc2c(c1)c(C(=O)N1CCCNCC1)c(C)n2S(=O)(=O)c1ccc(OC)c(C)c1C`, the Ki at Vasopressin V1b receptor [1] was 190 nM; on Vasopressin V1a receptor it was more than 10000 nM; at Vasopressin V2 receptor, more than 10000 nM; on Oxytocin receptor, more than 10000 nM. The IC50 on Vasopressin V1b receptor [2] is 371 nM. The solubility in series [3] came to 72 µg/mL (≈ 148 µM). The compound also yielded a logD in series [4] of 2.

In turn, `COc1cc(C)c(S(=O)(=O)N[C@@H](Cc2ccccc2)C(=O)NCCCN2CCC(C)CC2)c(C)c1C` had a Ki at Vasopressin V1b receptor [1] of 2500 nM.

Turning to `COc1cc(C)c(S(=O)(=O)N[C@@H](Cc2ccccc2)C(=O)NCCCN2CCOCC2)c(C)c1C`, affinity at Vasopressin V1b receptor [1] was put at a Ki of 10000 nM.

For the compound `COc1cc(C)c(S(=O)(=O)N[C@@H](Cc2ccccc2)C(=O)N2CCCN(C)CC2)c(C)c1C`, on Vasopressin V1b receptor [1], the affinity, expressed as Ki, was 3200 nM.

Regarding `COc1cc(C)c(S(=O)(=O)N[C@@H](Cc2ccccc2)C(=O)NCCCN(C)C)c(C)c1C`, the Ki on Vasopressin V1b receptor [1] was 2000 nM.

Compound `COc1ccc(S(=O)(=O)N2CC(C(=O)NCCCN3CCN(C)CC3)c3ccccc32)c(C)c1C` (centres undefined) returned a Ki on Vasopressin V1b receptor [1] of 1200 nM. Besides, in series [5], the result was Active.

`COc1cc(C)c(S(=O)(=O)N[C@@H](Cc2ccccc2)C(=O)N[C@@H](Cc2ccc3ccccc3c2)C(=O)N2CCCCC2)c(C)c1C` (Mtr-Phe-[2Nal]-Piperidide) gave a Ki at Vasopressin V1b receptor [1] of more than 10000 nM.

At Vasopressin V1b receptor [1], `COc1cc(C)c(S(=O)(=O)N[C@@H](Cc2ccccc2)C(=O)N(C)CCCN2CCN(C)CC2)c(C)c1C` registered a Ki of 1000 nM.
